What was measured:
[1] = system: HeLa; experiment: Tested for effect of compound on G2/M cell cycle phase and apoptosis in HeLa cells at a dose of 10E-8 for 72 hr; assay type: functional, Homo sapiens
Summary of the method: (§1)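 HeLa cells grown in DMEM with 10% heat-inactivated FCS, 2 mM L-glutamine, penicillin and gentamicin at 37 °C, 5% CO2. Exposed to compound at 10^-6 to 10^-8 M for 24, 48 or 72 h, untreated controls run in parallel. (3-5) × 10^5 cells fixed overnight in 70% ethanol at 4 °C, then RNase A plus propidium iodide. Phase fractions measured by flow cytometry, with sub-G1 (hypodiploid) cells counted as apoptotic. Three independent experiments.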

[2] = system: HeLa; experiment: Tested for effect of compound on G2/M cell cycle phase and apoptosis in HeLa cells at a dose of 10E-8 for 24 hr; assay type: functional, Homo sapiens; summary of the method: as §1
[3] = system: HeLa; experiment: Tested for effect of compound on G0/G1 cell cycle phase and apoptosis in HeLa cells at a dose of 10E-8 for 72 hr; assay type: functional, Homo sapiens
Summary of the method: (§2)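 HeLa cells were grown in DMEM with 10% heat-inactivated FCS and 2 mM L-glutamine at 37 °C in 5% CO2. They were exposed to 10^-6 to 10^-8 M for 24, 48 or 72 h. Then (3-5)×10^5 cells were fixed overnight in 70% ethanol at 4 °C, PBS-washed, and given 1 mg/mL RNase A plus 20 µg/mL propidium iodide for 1 h at room temperature. DNA content was read by flow cytometry. Sub-G1 (hypodiploid) % counted as apoptotic. Untreated controls were run in parallel. Representative of three independent experiments.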

[4] = system: HeLa; experiment: Tested for effect of compound on Sub-G1 cell cycle phase and apoptosis in HeLa cells at a dose of 10E-7 for 24 hr; assay type: functional, Homo sapiens; summary of the method: as §1
[5] = system: HeLa; experiment: Tested for effect of compound on Sub-G1 cell cycle phase and apoptosis in HeLa cells at a dose of 10E-7 for 48 hr; assay type: functional, Homo sapiens; summary of the method: as §1
[6] = system: HeLa; experiment: Tested for effect of compound on G2/M cell cycle phase and apoptosis in HeLa cells at a dose of 10E-7 for 24 hr; assay type: functional, Homo sapiens; summary of the method: as §1
[7] = system: HT-29; experiment: In vitro cytotoxicity against HT-29 (human colon carcinoma) cell line.; assay type: functional, cell-based; conditions: Homo sapiens, HT-29
[8] = system: HeLa; experiment: Tested for effect of compound on G0/G1 cell cycle phase and apoptosis in HeLa cells at a dose of 10E-8 for 48 hr; assay type: functional, Homo sapiens; summary of the method: as §2
[9] = system: HeLa; experiment: Tested for effect of compound on G0/G1 cell cycle phase and apoptosis in HeLa cells at a dose of 10E-7 for 24 hr; assay type: functional, Homo sapiens; summary of the method: as §2
[10] = system: HeLa; experiment: Tested for effect of compound on G2/M cell cycle phase and apoptosis in HeLa cells at a dose of 10E-7 for 48 hr; assay type: functional, Homo sapiens; summary of the method: as §1
[11] = system: HeLa; experiment: Tested for effect of compound on S cell cycle phase and apoptosis in HeLa cells at a dose of 10E-7 for 48 hr; assay type: functional, Homo sapiens; summary of the method: as §1
[12] = system: HeLa; experiment: Tested for effect of compound on G0/G1 cell cycle phase and apoptosis in HeLa cells at a dose of 10E-7 for 48 hr; assay type: functional, Homo sapiens; summary of the method: as §2
[13] = system: HeLa; experiment: Tested for effect of compound on G2/M cell cycle phase and apoptosis in HeLa cells at a dose of 10E-7 for 72 hr; assay type: functional, Homo sapiens; summary of the method: as §1
[14] = system: HeLa; experiment: Tested for effect of compound on S cell cycle phase and apoptosis in HeLa cells at a dose of 10E-7 for 72 hr; assay type: functional, Homo sapiens; summary of the method: as §1
[15] = system: HeLa; experiment: Tested for effect of compound on G2/M cell cycle phase and apoptosis in HeLa cells at a dose of 10E-6 for 24 hr; assay type: functional, Homo sapiens; summary of the method: as §2
[16] = system: HeLa; experiment: Tested for effect of compound on S cell cycle phase and apoptosis in HeLa cells at a dose of 10E-6 for 72 hr; assay type: functional, Homo sapiens; summary of the method: as §1
[17] = system: A549; experiment: In vitro cytotoxicity against A-549 (human lung carcinoma) cell line.; assay type: functional, cell-based; conditions: Homo sapiens, A549
[18] = system: HeLa; experiment: Tested for effect of compound on G0/G1 cell cycle phase and apoptosis in HeLa cells at a dose of 10E-6 for 72 hr; assay type: functional, Homo sapiens; summary of the method: as §2
[19] = system: HeLa; experiment: Tested for effect of compound on G2/M cell cycle phase and apoptosis in HeLa cells at a dose of 10E-6 for 72 hr; assay type: functional, Homo sapiens; summary of the method: as §1
[20] = system: HeLa; experiment: Tested for effect of compound on G0/G1 cell cycle phase and apoptosis in HeLa cells at a dose of 10E-8 for 24 hr; assay type: functional, Homo sapiens; summary of the method: as §2
[21] = system: HeLa; experiment: Tested for effect of compound on Sub-G1 cell cycle phase and apoptosis in HeLa cells at a dose of 10E-8 for 24 hr; assay type: functional, Homo sapiens; summary of the method: as §1
[22] = Selectivity index is the ratio of IC50 of P-388 cell line to that of HT-29; assay type: functional
[23] = system: HeLa; experiment: Tested for effect of compound on Sub-G1 cell cycle phase and apoptosis in HeLa cells at a dose of 10E-6 for 72 hr; assay type: functional, Homo sapiens; summary of the method: as §1
[24] = system: HeLa; experiment: Tested for effect of compound on S cell cycle phase and apoptosis in HeLa cells at a dose of 10E-6 for 48 hr; assay type: functional, Homo sapiens; summary of the method: as §1
[25] = system: HeLa; experiment: Tested for effect of compound on S cell cycle phase and apoptosis in HeLa cells at a dose of 10E-8 for 48 hr; assay type: functional, Homo sapiens; summary of the method: as §1
[26] = system: HeLa; experiment: Tested for effect of compound on G2/M cell cycle phase and apoptosis in HeLa cells at a dose of 10E-8 for 48 hr; assay type: functional, Homo sapiens; summary of the method: as §1
[27] = system: HeLa; experiment: Tested for effect of compound on G2/M cell cycle phase and apoptosis in HeLa cells at a dose of 10E-6 for 48 hr; assay type: functional, Homo sapiens; summary of the method: as §2
[28] = system: HeLa; experiment: Tested for effect of compound on S cell cycle phase and apoptosis in HeLa cells at a dose of 10E-8 for 72 hr; assay type: functional, Homo sapiens; summary of the method: as §1
[29] = system: HeLa; experiment: Tested for effect of compound on Sub-G1 cell cycle phase and apoptosis in HeLa cells at a dose of 10E-8 for 48 hr; assay type: functional, Homo sapiens; summary of the method: as §1
[30] = system: HeLa; experiment: Tested for effect of compound on Sub-G1 cell cycle phase and apoptosis in HeLa cells at a dose of 10E-6 for 24 hr; assay type: functional, Homo sapiens; summary of the method: as §1
[31] = system: P388; experiment: Tested in vitro for antineoplastic activity against P-388 (lymphoid neoplasm from DBA/2 mouse) tumor cell line; assay type: functional, cell-based
Summary of the method: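 P-388 cells seeded at 1 × 10^4 cells/well in MEM–10% FCS containing graded compound concentrations. Incubated 4 days at 37 °C, 10% CO2, 98% humidity. Inhibition scored by inverted microscopy against untreated controls, which were kept in exponential growth. Mean of duplicate wells.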

[32] = system: HeLa; experiment: Tested for effect of compound on G0/G1 cell cycle phase and apoptosis in HeLa cells at a dose of 10E-6 for 24 hr; assay type: functional, Homo sapiens; summary of the method: as §2
[33] = system: HeLa; experiment: Tested for effect of compound on Sub-G1 cell cycle phase and apoptosis in HeLa cells at a dose of 10E-8 for 72 hr; assay type: functional, Homo sapiens; summary of the method: as §1
[34] = system: HeLa; experiment: Tested for effect of compound on Sub-G1 cell cycle phase and apoptosis in HeLa cells at a dose of 10E-7 for 72 hr; assay type: functional, Homo sapiens; summary of the method: as §1
[35] = system: HeLa; experiment: Tested for effect of compound on G0/G1 cell cycle phase and apoptosis in HeLa cells at a dose of 10E-7 for 72 hr; assay type: functional, Homo sapiens; summary of the method: as §2
[36] = system: HeLa; experiment: Tested for effect of compound on S cell cycle phase and apoptosis in HeLa cells at a dose of 10E-7 for 24 hr; assay type: functional, Homo sapiens; summary of the method: as §1
[37] = system: HeLa; experiment: Tested for effect of compound on G0/G1 cell cycle phase and apoptosis in HeLa cells at a dose of 10E-6 for 48 hr; assay type: functional, Homo sapiens; summary of the method: as §2
[38] = system: HeLa; experiment: Tested for effect of compound on S cell cycle phase and apoptosis in HeLa cells at a dose of 10E-6 for 24 hr; assay type: functional, Homo sapiens; summary of the method: as §1
[39] = system: HeLa; experiment: Tested for effect of compound on Sub-G1 cell cycle phase and apoptosis in HeLa cells at a dose of 10E-6 for 48 hr; assay type: functional, Homo sapiens; summary of the method: as §1
[40] = system: HeLa; experiment: Tested for effect of compound on S cell cycle phase and apoptosis in HeLa cells at a dose of 10E-8 for 24 hr; assay type: functional, Homo sapiens; summary of the method: as §1

## COC(=O)[C@@H]1C(/C=N/c2ccc(OC)cc2)=Cc2cc3c(cc2C1c1cc(OC)c(OC)c(OC)c1)OCO3 (stereo not given in full)
[1]
  Activity: 26.6%
[2]
  Activity: 28.2%
[3]
  Activity: 59.3%
[4]
  Activity: 1.6%
[5]
  Activity: 5.2%
[6]
  Activity: 46.1%
[7]
  IC50: 9.4 nM
[8]
  Activity: 57.5%
[9]
  Activity: 33.5%
[10]
  Activity: 80.9%
[11]
  Activity: 6.2%
[12]
  Activity: 7.7%
[13]
  Activity: 24.2%
[14]
  Activity: 13.6%
[15]
  Activity: 90.8%
[16]
  Activity: 20.8%
[17]
  IC50: 94 nM
[18]
  Activity: 19.4%
[19]
  Activity: 10.4%
[20]
  Activity: 55.1%
[21]
  Activity: 1.4%
[22]
  Selectivity index: 100
[23]
  Activity: 49.4%
[24]
  Activity: 6%
[25]
  Activity: 15.1%
[26]
  Activity: 25.5%
[27]
  Activity: 47.8%
[28]
  Activity: 11.4%
[29]
  Activity: 1.9%
[30]
  Activity: 1.9%
[31]
  IC50: 940 nM
[32]
  Activity: 2%
[33]
  Activity: 2.7%
[34]
  Activity: 27.1%
[35]
  Activity: 35.1%
[36]
  Activity: 18.8%
[37]
  Activity: 20.9%
[38]
  Activity: 5.3%
[39]
  Activity: 25.3%
[40]
  Activity: 15.3%

Reference: ChEMBL document CHEMBL1148485, “Synthesis and biological evaluation of new selective cytotoxic cyclolignans derived from podophyllotoxin” (J Med Chem, 2004)
